Data reported in ChEMBL document CHEMBL4428070, “Design, synthesis, and evaluation of 4,6-diaminonicotinamide derivatives as novel and potent immunomodulators targeting JAK3” (Bioorg Med Chem, 2016).
Blank lines part the entries; values can stand above or below the compound they belong to.

Assays:
[1] = Tmax in rat at 1 mg/kg, po; format: ADME, organism-based; details: in vivo
[2] = target: Serine/threonine-protein kinase Chk1 (Homo sapiens) (UniProt O14757); experiment: Inhibition of CHK1 (unknown origin) at 1 uM
[3] = target: Bone morphogenetic protein receptor type-1A (Homo sapiens) (UniProt P36894); experiment: Inhibition of BMPR1A (unknown origin) at 1 uM
[4] = target: High affinity nerve growth factor receptor (Homo sapiens) (UniProt P04629); experiment: Inhibition of TRKA (unknown origin) at 0.1 uM
High affinity nerve growth factor receptor (Homo sapiens), sequence (P04629 33-796 limits assumed): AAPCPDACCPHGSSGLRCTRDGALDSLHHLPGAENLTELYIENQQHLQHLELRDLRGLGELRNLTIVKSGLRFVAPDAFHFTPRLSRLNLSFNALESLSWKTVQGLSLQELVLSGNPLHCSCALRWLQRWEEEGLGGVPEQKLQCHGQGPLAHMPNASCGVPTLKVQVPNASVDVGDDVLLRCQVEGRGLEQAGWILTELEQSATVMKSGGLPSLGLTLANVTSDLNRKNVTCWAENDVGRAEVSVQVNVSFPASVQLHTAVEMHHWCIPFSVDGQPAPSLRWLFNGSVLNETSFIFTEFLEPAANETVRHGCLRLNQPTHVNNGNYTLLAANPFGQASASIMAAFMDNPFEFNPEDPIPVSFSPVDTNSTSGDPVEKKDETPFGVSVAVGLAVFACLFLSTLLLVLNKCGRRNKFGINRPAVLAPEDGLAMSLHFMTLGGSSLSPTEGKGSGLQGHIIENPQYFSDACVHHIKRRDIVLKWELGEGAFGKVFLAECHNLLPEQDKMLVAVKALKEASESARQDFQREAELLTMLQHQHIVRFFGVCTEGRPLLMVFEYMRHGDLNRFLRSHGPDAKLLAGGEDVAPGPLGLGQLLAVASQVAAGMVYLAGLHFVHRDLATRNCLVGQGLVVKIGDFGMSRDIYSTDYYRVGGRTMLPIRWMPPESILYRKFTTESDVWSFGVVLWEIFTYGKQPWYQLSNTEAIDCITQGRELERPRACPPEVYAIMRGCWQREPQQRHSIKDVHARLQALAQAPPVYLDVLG

[5] = AUC (0 to 24 hrs) in rat at 1 mg/kg, po; format: ADME, organism-based; set-up: dose 1 mg/kg, time < 24 hr, route oral; details: in vivo
[6] = target: Voltage-gated inwardly rectifying potassium channel KCNH2 (Homo sapiens, UniProt Q12809); experiment: Inhibition of human ERG expressed in CHO-K1 cells after 10 mins by Rb efflux assay; format: cell-based
Voltage-gated inwardly rectifying potassium channel KCNH2, sequence (Q12809 whole entry): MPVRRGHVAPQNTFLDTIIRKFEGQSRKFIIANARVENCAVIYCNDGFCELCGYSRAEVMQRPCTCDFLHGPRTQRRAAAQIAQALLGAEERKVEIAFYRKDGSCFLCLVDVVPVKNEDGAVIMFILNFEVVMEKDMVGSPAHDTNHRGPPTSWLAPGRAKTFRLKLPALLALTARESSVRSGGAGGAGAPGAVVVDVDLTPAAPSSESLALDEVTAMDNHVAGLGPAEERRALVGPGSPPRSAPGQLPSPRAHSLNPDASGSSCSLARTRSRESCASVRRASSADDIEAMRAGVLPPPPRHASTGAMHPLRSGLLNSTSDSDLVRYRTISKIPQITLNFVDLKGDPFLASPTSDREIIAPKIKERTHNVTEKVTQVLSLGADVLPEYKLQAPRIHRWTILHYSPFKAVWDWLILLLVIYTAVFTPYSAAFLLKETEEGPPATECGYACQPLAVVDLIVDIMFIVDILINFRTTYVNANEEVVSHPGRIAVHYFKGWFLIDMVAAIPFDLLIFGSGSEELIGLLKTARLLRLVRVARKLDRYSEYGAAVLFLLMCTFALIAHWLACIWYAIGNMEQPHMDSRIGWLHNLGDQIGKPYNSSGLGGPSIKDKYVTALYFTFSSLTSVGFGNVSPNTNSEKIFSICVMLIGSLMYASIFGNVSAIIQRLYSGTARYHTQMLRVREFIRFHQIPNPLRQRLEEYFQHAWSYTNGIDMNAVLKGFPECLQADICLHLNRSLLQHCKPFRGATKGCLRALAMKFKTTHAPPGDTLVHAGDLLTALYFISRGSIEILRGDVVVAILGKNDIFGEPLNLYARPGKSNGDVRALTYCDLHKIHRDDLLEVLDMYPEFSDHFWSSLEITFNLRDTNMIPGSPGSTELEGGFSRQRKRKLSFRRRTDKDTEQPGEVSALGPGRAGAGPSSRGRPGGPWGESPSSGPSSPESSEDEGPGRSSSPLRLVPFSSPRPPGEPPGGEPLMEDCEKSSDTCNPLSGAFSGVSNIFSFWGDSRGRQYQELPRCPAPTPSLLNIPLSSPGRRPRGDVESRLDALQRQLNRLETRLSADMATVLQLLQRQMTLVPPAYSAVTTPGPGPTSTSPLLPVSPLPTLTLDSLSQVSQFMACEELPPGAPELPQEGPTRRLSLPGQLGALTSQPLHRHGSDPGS

[7] = target: Mitogen-activated protein kinase kinase kinase 9 (Homo sapiens) (UniProt P80192); experiment: Inhibition of MLK1 (unknown origin) at 1 uM
Mitogen-activated protein kinase kinase kinase 9 (Homo sapiens), sequence (P80192 whole entry, looked up): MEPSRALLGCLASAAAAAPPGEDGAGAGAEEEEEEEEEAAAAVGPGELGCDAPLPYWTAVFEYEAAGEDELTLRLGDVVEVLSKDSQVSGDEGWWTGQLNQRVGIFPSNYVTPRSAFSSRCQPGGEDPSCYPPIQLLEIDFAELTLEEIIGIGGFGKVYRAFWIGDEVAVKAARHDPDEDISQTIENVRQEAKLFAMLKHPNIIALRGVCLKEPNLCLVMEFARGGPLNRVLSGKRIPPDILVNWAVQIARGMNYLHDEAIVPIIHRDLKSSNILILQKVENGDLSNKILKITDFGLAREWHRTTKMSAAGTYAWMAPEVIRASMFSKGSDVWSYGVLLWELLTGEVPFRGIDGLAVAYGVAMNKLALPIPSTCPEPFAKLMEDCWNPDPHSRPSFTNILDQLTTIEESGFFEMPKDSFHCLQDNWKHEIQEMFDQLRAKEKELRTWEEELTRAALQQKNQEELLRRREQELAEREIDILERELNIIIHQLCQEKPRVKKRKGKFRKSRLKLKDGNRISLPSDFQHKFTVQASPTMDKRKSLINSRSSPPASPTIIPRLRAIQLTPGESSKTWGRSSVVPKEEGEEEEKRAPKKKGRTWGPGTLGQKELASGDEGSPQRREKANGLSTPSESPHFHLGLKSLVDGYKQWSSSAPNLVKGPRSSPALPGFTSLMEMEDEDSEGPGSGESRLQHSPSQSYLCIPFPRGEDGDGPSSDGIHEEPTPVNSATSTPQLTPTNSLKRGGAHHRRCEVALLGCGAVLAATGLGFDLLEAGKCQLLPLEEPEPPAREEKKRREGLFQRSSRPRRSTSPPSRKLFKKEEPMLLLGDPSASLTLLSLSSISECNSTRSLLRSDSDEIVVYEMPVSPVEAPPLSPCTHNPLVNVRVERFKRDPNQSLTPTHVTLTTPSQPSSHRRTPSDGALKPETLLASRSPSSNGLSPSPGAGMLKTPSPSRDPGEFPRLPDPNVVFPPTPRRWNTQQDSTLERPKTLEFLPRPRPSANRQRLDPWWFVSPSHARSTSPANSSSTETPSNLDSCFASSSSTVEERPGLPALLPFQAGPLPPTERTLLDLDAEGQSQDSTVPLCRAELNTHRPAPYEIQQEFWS

[8] = Effective permeability of the compound at pH 6.5 by PAMPA; format: ADME; details: read-out: Peff
Summary of the method: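 Parallel artificial membrane permeability assay, donor buffer pH 6.5; effective permeability reported in cm/sec (n=3).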

[9] = Total clearance in rat at 1 mg/kg, iv; format: ADME, organism-based; details: in vivo
[10] = AUC (0 to 24 hrs) in rat at 1 mg/kg, iv; format: ADME, organism-based; set-up: dose 1 mg/kg, time < 24 hr, route intravenous; details: in vivo
[11] = target: High affinity nerve growth factor receptor (Homo sapiens) (UniProt P04629); experiment: Inhibition of TRKA (unknown origin) at 0.01 uM
[12] = Intrinsic clearance in human liver microsomes in presence of NADPH; format: ADME, Microsome; details: read-out: CLH
Summary of the method: (§1)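 Incubation with rat or human liver microsomes plus NADPH-generating system; intrinsic clearance expressed as mL/min/kg (n=2).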

[13] = target: T1, CDK2/Cyclin A2 (Homo sapiens) (UniProt P24941+P20248); experiment: Inhibition of CDK2/CycA (unknown origin) at 0.1 uM; format: protein-complex assay
[14] = Cmax in rat at 1 mg/kg, po; format: ADME, organism-based; set-up: dose 1 mg/kg, route oral; details: in vivo
[15] = target: Receptor tyrosine-protein kinase erbB-2 (Homo sapiens) (UniProt P04626); experiment: Inhibition of HER2 (unknown origin) at 1 uM
[16] = target: T1, CDK2/Cyclin A2 (Homo sapiens); experiment: Inhibition of CDK2/CycA (unknown origin) at 0.01 uM; format: protein-complex assay
[17] = target: Tyrosine-protein kinase ZAP-70 (Homo sapiens) (UniProt P43403); experiment: Inhibition of ZAP70 (unknown origin) at 1 uM
[18] = target: Casein kinase I isoform delta (Homo sapiens) (UniProt P48730); experiment: Inhibition of CK1delta (unknown origin) at 1 uM
[19] = target: Angiopoietin-1 receptor (Homo sapiens) (UniProt Q02763); experiment: Inhibition of TIE2 (unknown origin) at 1 uM
[20] = target: Tyrosine-protein kinase ABL1 (Homo sapiens) (UniProt P00519); experiment: Inhibition of ABL (unknown origin) at 1 uM
[21] = target: Calcium/calmodulin-dependent protein kinase type II subunit alpha (Homo sapiens) (UniProt Q9UQM7); experiment: Inhibition of CaMK2alpha (unknown origin) at 1 uM
[22] = Intrinsic clearance in rat liver microsomes in presence of NADPH; format: ADME, Microsome; details: read-out: CLH; summary of the method: as §1
[23] = Half life in rat at 1 mg/kg, iv; format: ADME, organism-based; details: in vivo
[24] = Oral bioavailability in rat at 1 mg/kg; format: ADME, organism-based; details: in vivo
[25] = target: Focal adhesion kinase 1 (Homo sapiens) (UniProt Q05397); experiment: Inhibition of FAK (unknown origin) at 1 uM
[26] = target: Tyrosine-protein kinase BTK (Homo sapiens) (UniProt Q06187); experiment: Inhibition of BTK (unknown origin) at 1 uM
Tyrosine-protein kinase BTK (Homo sapiens), sequence (Q06187 whole entry): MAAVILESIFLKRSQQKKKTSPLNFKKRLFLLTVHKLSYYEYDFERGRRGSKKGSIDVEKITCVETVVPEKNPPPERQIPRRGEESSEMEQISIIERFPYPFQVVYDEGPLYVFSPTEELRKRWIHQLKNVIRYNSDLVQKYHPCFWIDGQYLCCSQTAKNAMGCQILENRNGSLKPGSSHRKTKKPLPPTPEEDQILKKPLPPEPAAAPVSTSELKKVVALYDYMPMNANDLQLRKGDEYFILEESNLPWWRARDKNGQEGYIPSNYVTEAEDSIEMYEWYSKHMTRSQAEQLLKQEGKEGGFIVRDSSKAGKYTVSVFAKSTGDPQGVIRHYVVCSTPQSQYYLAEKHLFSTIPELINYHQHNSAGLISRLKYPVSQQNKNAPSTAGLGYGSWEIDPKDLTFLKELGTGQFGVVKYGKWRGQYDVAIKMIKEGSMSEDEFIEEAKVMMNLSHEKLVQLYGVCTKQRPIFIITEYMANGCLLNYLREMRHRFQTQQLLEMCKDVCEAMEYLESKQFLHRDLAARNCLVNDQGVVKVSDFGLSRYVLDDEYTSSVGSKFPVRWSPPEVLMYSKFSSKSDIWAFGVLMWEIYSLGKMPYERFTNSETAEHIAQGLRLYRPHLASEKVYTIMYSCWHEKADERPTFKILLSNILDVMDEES

[27] = target: Tyrosine-protein kinase JAK1 (Homo sapiens, UniProt P23458); experiment: Inhibition of human JAK1 assessed as reduction in phosphorylation of Biotin-Lyn-Substrate-2 after 1 hr in presence of ATP by ELISA
[28] = target: RAC-alpha serine/threonine-protein kinase (Homo sapiens) (UniProt P31749); experiment: Inhibition of AKT1 (unknown origin) at 1 uM
[29] = target: Epidermal growth factor receptor (Homo sapiens) (UniProt P00533); experiment: Inhibition of EGFR (unknown origin) at 1 uM
[30] = target: Mitogen-activated protein kinase kinase kinase 9 (Homo sapiens) (UniProt P80192); experiment: Inhibition of MLK1 (unknown origin) at 0.01 uM
[31] = target: Aurora kinase C (Homo sapiens) (UniProt Q9UQB9); experiment: Inhibition of AurC (unknown origin) at 1 uM
[32] = target: Mitogen-activated protein kinase kinase kinase 9 (Homo sapiens) (UniProt P80192); experiment: Inhibition of MLK1 (unknown origin) at 0.1 uM
[33] = system: Rattus norvegicus; experiment: Immunomodulatory activity in ACI-to-Lewis rat heterotopic cardiac transplant model assessed as cardiac allograft survival at 10 mg/kg, po coadministered with tacrolimus at 0.02 mg/kg, im dosed from day of transplantation once daily for 14 consecutive days; format: functional
Summary of the method: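 ACI rat hearts transplanted heterotopically into Lewis recipients. Oral drug given once daily for 14 consecutive days starting on the day of operation. In the combination arm, tacrolimus was given intramuscularly once daily. Cardiac allograft survival was checked by daily palpation for 28 days and expressed as median survival time (MST).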

[34] = Volume of distribution at steady state in rat at 1 mg/kg, iv; format: ADME, organism-based; details: in vivo, read-out: Vdss
[35] = target: Ephrin type-A receptor 2 (Homo sapiens) (UniProt P29317); experiment: Inhibition of EPHA2 (unknown origin) at 1 uM
[36] = target: High affinity nerve growth factor receptor (Homo sapiens) (UniProt P04629); experiment: Inhibition of TRKA (unknown origin) at 1 uM
[37] = target: T1, CDK2/Cyclin A2 (Homo sapiens); experiment: Inhibition of CDK2/CycA (unknown origin) at 1 uM; format: protein-complex assay
[38] = target: Tyrosine-protein kinase JAK2 (Homo sapiens, UniProt O60674); experiment: Inhibition of human JAK2 assessed as reduction in phosphorylation of Biotin-Lyn-Substrate-2 after 1 hr in presence of ATP by ELISA
Tyrosine-protein kinase JAK2, sequence (O60674 whole entry): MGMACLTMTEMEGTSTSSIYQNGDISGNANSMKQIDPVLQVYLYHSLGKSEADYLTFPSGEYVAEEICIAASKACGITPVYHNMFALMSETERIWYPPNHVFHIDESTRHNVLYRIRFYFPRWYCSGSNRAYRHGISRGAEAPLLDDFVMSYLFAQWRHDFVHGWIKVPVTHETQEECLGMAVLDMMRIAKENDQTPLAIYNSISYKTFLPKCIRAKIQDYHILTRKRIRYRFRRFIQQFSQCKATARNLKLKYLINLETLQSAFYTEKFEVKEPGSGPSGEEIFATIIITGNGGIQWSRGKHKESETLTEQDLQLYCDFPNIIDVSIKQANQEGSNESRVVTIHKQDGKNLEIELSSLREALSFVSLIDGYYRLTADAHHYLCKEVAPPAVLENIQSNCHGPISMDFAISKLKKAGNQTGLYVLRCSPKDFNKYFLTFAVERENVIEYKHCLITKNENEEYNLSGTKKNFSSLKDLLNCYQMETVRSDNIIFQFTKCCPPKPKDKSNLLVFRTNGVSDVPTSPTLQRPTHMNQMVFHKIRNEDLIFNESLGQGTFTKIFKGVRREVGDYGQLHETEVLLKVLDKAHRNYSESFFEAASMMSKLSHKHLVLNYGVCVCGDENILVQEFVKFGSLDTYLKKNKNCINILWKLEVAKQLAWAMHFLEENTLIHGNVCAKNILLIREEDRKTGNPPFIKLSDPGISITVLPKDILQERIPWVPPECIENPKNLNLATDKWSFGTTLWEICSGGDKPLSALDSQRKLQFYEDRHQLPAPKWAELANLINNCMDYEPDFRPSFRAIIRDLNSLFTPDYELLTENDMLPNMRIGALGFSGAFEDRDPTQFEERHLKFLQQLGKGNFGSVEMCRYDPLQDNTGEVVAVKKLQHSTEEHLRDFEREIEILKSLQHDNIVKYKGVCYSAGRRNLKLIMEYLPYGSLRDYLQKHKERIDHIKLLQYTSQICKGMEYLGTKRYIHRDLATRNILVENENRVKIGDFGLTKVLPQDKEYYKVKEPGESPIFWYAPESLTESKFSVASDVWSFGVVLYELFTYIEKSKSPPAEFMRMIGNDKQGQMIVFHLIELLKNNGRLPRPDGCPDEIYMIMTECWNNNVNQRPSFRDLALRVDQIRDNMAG

[39] = target: T2, Tyrosine-protein kinase JAK3 (Homo sapiens, UniProt P52333); experiment: Inhibition of human JAK3 assessed as reduction in phosphorylation of Biotin-Lyn-Substrate-2 after 1 hr in presence of ATP by ELISA
T2 sequence (P52333 whole entry): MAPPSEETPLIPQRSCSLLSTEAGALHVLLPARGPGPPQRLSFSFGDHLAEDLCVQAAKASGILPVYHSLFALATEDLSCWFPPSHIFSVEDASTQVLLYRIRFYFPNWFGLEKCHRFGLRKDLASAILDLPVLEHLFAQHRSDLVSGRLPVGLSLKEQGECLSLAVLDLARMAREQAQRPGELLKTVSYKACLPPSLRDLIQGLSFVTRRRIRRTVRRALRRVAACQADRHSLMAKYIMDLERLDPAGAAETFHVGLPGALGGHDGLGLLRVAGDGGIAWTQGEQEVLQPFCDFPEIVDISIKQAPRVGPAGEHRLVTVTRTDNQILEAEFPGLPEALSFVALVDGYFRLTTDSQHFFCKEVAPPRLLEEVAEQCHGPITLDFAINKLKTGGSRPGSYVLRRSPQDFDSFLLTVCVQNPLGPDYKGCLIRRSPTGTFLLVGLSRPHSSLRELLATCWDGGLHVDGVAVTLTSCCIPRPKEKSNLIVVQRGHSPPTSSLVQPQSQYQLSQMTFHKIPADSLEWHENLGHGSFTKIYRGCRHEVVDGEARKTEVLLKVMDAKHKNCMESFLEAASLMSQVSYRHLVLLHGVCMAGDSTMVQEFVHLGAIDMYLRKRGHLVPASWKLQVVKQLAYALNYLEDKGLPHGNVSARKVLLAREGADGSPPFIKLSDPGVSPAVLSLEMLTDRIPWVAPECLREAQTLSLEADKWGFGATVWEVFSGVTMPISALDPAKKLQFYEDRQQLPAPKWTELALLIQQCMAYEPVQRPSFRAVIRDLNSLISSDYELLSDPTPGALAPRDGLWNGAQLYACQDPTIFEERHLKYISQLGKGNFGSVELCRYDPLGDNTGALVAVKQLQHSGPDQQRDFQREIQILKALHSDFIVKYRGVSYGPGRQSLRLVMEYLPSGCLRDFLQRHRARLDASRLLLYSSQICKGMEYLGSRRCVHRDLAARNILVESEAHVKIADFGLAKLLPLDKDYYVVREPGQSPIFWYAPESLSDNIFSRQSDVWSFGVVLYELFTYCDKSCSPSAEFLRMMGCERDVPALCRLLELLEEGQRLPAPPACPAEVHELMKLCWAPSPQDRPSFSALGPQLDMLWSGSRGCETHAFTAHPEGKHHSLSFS

[40] = target: Tyrosine-protein kinase JAK3 (Homo sapiens) (UniProt P52333); experiment: Inhibition of human JAK3 assessed as phosphorylation of Biotin-Lyn-Substrate-2 at 1 uM after 1 hr in presence of ATP by ELISA
[41] = system: Rattus norvegicus; experiment: Immunomodulatory activity in ACI-to-Lewis rat heterotopic cardiac transplant model assessed as mean survival time at 0.02 mg/kg, im dosed from day of transplantation once daily for 14 consecutive days measured for 28 days; format: functional

IC50 [39]: 25 nM
IC50 [38]: 130 nM
SMILES: Cc1nc2ccc(Nc3cc(NC4CCN(c5ccc(C#N)cn5)CC4)c(C(N)=O)cn3)cc2o1

IC50 [39]: 0.72 nM
IC50 [27]: 2.5 nM
IC50 [38]: 4.1 nM
SMILES: N#Cc1ccc(N2CCC(Nc3cc(Nc4cnccn4)ncc3C(N)=O)CC2)nc1
IC50 [6]: 7.7 µM

IC50 [27]: 5.4 nM
IC50 [38]: 3.2 nM
SMILES: Cc1nccc(Nc2cc(NC3CCN(c4ccc(C#N)cn4)CC3)c(C(N)=O)cn2)n1
IC50 [6]: 8.1 µM

IC50 [27]: 0.24 nM
SMILES: Cc1nccc(Nc2cc(N[C@@H]3CCN(c4ccc(C#N)cn4)C[C@@H]3F)c(C(N)=O)cn2)n1
IC50 [6]: > 100 µM

IC50 [39]: 0.46 nM
IC50 [27]: 2.9 nM
SMILES: N#Cc1ccc(N2CCC(Nc3cc(Nc4ccccn4)ncc3C(N)=O)CC2)nc1
IC50 [6]: 0.36 µM

IC50 [39]: 1.1 nM
IC50 [27]: 6.7 nM
IC50 [38]: 5.3 nM
SMILES: Cc1cnc(Nc2cc(NC3CCN(c4ccc(C#N)cn4)CC3)c(C(N)=O)cn2)cn1
IC50 [6]: 4.8 µM

IC50 [39]: 0.61 nM
IC50 [27]: 3.5 nM
IC50 [38]: 5.5 nM
SMILES: N#Cc1ccc(N2CCC(Nc3cc(Nc4ccncn4)ncc3C(N)=O)CC2)nc1
IC50 [6]: 17 µM

IC50 [39]: 22 nM
IC50 [38]: 400 nM
SMILES: Cc1nc2cc(Nc3cc(NC4CCN(c5ccc(C#N)cn5)CC4)c(C(N)=O)cn3)ccc2o1

IC50 [39]: 1 nM
IC50 [27]: 1.9 nM
IC50 [38]: 4 nM
SMILES: Cc1cncc(Nc2cc(NC3CCN(c4ccc(C#N)cn4)CC3)c(C(N)=O)cn2)n1
IC50 [6]: 5.4 µM

The next lines start with the compound.

SMILES: Cc1nccc(Nc2cc(NC3CCN(c4ccc(C#N)cc4)CC3)c(C(N)=O)cn2)n1
Tmax [1]: 24 min
inhibition [2]: 33%
inhibition [3]: 3%
inhibition [4]: 49%
AUC(0-t) at 24 h [5]: 278 ng·h/mL
IC50 [6]: > 100 µM
inhibition [7]: 96%
Papp [8]: > 30 ×10⁻⁶ cm/s
clearance [9]: 14.3 mL/min/kg
AUC(0-t) at 24 h [10]: 1180 ng·h/mL
inhibition [11]: 8%
CLint scaled [12]: 109 mL/min/kg
inhibition [13]: 76%
Cmax [14]: 52.9 ng/mL
inhibition [15]: 14%
inhibition [16]: 27%
inhibition [17]: -2%
inhibition [18]: 25%
inhibition [19]: 8%
inhibition [20]: 54%
inhibition [21]: -1%
CLint scaled [22]: 146 mL/min/kg
half-life [23]: 204 min
bioavailability [24]: 23.6%
inhibition [25]: 18%
inhibition [26]: 49%
IC50 [27]: 4.2 nM
inhibition [28]: 10%
inhibition [29]: 19%
inhibition [30]: 26%
inhibition [31]: 28%
inhibition [32]: 84%
MST [33]: 22.5 days
Vd [34]: 3.5 L/kg
inhibition [35]: 11%
inhibition [36]: 94%
inhibition [37]: 96%
IC50 [38]: 3.5 nM

SMILES: CN(c1ccccc1)c1cc(NCc2ccccc2)c(C(N)=O)cn1
IC50 [39]: > 1000 nM
inhibition [40]: 40%

SMILES: C[C@@H]1CCCC[C@@H]1Nc1cc(Nc2ccccc2)ncc1C(N)=O
IC50 [39]: 37 nM

SMILES: N#Cc1ccc(N2CCC(Nc3cc(Nc4ccccc4)ncc3C(N)=O)CC2)nc1
IC50 [39]: 18 nM
IC50 [38]: 190 nM

SMILES: NC(=O)c1cnc(N)cc1NCc1ccccc1
IC50 [39]: > 1000 nM
inhibition [40]: 41%

SMILES: C=CC[C@@H]1/C=C(\C)C[C@H](C)C[C@H](OC)[C@H]2O[C@@](O)(C(=O)C(=O)N3CCCC[C@H]3C(=O)O[C@H](/C(C)=C/[C@@H]3CC[C@@H](O)[C@H](OC)C3)[C@H](C)[C@@H](O)CC1=O)[C@H](C)C[C@@H]2OC [TACROLIMUS ANHYDROUS]
MST [41]: 6.5 days
